Results on 14 molecules are retold here after publication PMC9358981 (Journal of pharmacological and toxicological methods, 2021).

The subject of one experiment is PC-6-15 cells. Briefly: NGF induced neurite sprouting. Format: cell-based, rat. The conditions noted are these: for Effect on neurite sprouting, ligand alone / Potentiation of NGF induced neurite sprouting: 24 hours; for Effect on neurite sprouting, ligand alone: 0.5% serum; for Potentiation of NGF induced neurite sprouting: co-treated with 0.3 ng/mL NGF. Put shortly:
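PC12-derived PC-6-15 cells overexpressing trkA, kept in RPMI1640 with 10% horse serum, 5% FBS and 0.1 mg/mL G418. Plated on type I collagen in 0.5% serum medium. Treated 24 hours in duplicate with vehicle (DMSO 1:1000 v/v), test compound, NGF (0.3–100 ng/mL concentration-response), or test compound plus 0.3 ng/mL NGF. Neurite length/cell was total traced neurite length divided by total cell count.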

A further experiment deals with MCF7-hS1R cells. The experiment can be described thus: Bradykinin. Format: cell-based, human. The settings on record: pre-treatment with sigma ligand.
The test system of another experiment is MN9D cells. The experiment can be described thus: BDNF secretion via in situ ELISA. Format: cell-based. The settings on record: for Efficacy of BDNF secretion / Stimulation of BDNF secretion (in words): 10 μM, MN9D cells; for Efficacy of BDNF secretion: normalized to the maximal response of 10 μM 4-PPBP.
The next experiment has as its target human S2R (Homo sapiens, UniProt Q5BJF2). Briefly: Radioligand competition binding with [3H]-DTG at the S2R. The conditions noted are these: for Pseudo-Hill slope at the S2R: competition with [3H]-DTG.
In another experiment the target is human S1R (Homo sapiens, UniProt Q99720). The experiment can be described thus: Radioligand competition binding with [3H]-. The settings on record: for Pseudo-Hill slope at the S1R: competition with [3H]-(+)-pentazocine; for S2R/S1R ratio (Ki S2R / Ki S1R): selectivity for S1R over S2R, fold. A general note: In a radioligand displacement assay an active substance lowers the binding of a labelled ligand.
Chain of human S1R (Q99720 whole entry): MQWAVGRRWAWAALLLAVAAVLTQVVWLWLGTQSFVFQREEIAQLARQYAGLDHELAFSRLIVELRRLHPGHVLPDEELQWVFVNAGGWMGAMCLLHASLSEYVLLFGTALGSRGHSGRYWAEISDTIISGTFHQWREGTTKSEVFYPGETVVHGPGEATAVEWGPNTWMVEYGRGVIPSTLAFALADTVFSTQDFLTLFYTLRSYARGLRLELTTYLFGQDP

Setting [1] is: 15 nM BD1063, Fractional Occupancy = [ligand]/([ligand]+Ki).
Where [2] appears, read: read-out: S1R affinity (Ki), displacement of 0.5 nM [3H]-(+)-pentazocine, MCF-7-S1R, mean ± SEM.

“Also recorded” adds a separate entry of the source. Read-outs that look alike come from different tables or passages of the source.

Chain of human S2R (Q5BJF2 whole entry): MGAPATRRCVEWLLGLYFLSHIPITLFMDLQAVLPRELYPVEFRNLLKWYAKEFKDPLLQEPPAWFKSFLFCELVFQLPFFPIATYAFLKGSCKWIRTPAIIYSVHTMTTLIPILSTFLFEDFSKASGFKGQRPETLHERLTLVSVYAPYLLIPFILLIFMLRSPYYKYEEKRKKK

Turning to `c1ccc(CCCCN2CCC(c3ccccc3)CC2)cc1` [4-PPBP], in the experiment on PC-6-15 cells, the “Effect on neurite sprouting, ligand alone” value (from here on “Effect on neurite sprouting”) is “unable to stimulate neurite sprouting” and the “Potentiation of NGF induced neurite sprouting” value (“Potentiation” for short) is given as “neither 4-PPBP or promethazine enhanced NGF induced sprouting; also recorded: nor did it potentiate NGF induced sprouting”. Besides, the “Effect of sigma ligand on the bradykinin calcium response” value in the experiment with MCF7-hS1R cells was “no significant potentiation or suppression”. The “Secreted BDNF at maximal stimulation” value in the experiment with MN9D cells (10 μM 4-PPBP, 24 hrs, mean ± SEM, n = 3–10, baseline 75.4 ± 6.9) stood at 128.6 ± 12.8 pg/mL. In addition, the “Efficacy of BDNF secretion” value in the experiment with MN9D cells (24 hrs, mean ± SEM) is given as 1. Moreover, in the experiment with MN9D cells, the “Stimulation of BDNF secretion (in words)” value is on record as “robust BDNF secretion response”. Besides, the “Pseudo-Hill slope at the S2R” value at human S2R is “near unity”. Moreover, on human S1R, the “Pseudo-Hill slope at the S1R” value was −3.1.
Regarding `CCN(CC)CCOCCOC(=O)C(CC)(CC)c1ccccc1` [Oxeladin], the Ki (commonly a measure of affinity in units of concentration, obtained from inhibition or displacement) at human S2R was 148 ± 64 nM; at human S1R, 25 ± 4.3 nM.
In the case of `CCC(C(=O)OCCOCCN(CC)CC)c1ccccc1` (stereo not drawn) [Butamirate], the “Stimulation of BDNF secretion (in words)” value in the experiment on MN9D cells was “completely abolished the BDNF secretion activity”. For the same molecule, the Ki was 214 ± 41 nM at human S2R and 17.2 ± 1.7 nM on human S1R.
As to `CCN(CC)CCOCCOC(=O)C1(c2ccccc2)CCCC1` [Carbetapentane], in the experiment with PC-6-15 cells, the “Effect on neurite sprouting” value is given as “none of them had any effect” and the “Potentiation” value was “none of them had any effect”. Moreover, the “Efficacy of BDNF secretion” value with MN9D cells (24 hrs, mean ± SEM) was 0.73 ± 0.05. The molecule also returned a Ki at human S2R of 55.7 ± 3.8 nM. Besides, on human S1R, the Ki amounted to 19.8 ± 2.3 nM and the “S2R/S1R ratio (Ki S2R / Ki S1R)” value is recorded as 3.
Consider `CN1CCN(CCc2ccc(Cl)c(Cl)c2)CC1` [BD1063], for which the “Effect of sigma ligand on the bradykinin calcium response” value in the experiment on MCF7-hS1R cells is reported as “no significant potentiation or suppression”. Besides, the “Calculated S2R occupancy” value at human S2R (setting [1]) is reported as 7%. Moreover, the “Pseudo-Hill slope at the S2R” value at human S2R is “near unity”. For the same molecule, the “Calculated S1R occupancy” value at human S1R (setting [1]) is listed as 74%. Also, on human S1R, the “Pseudo-Hill slope at the S1R” value was “equal to unity” and the “S2R/S1R ratio (Ki S2R / Ki S1R)” value was found to be 38. Further, the Ki at human S1R (setting [2]) turned out to be 5.6 ± 0.5 nM.
Regarding `COCCCC/C(=N\OCCN)c1ccc(C(F)(F)F)cc1` [fluvoxamine], in the experiment with PC-6-15 cells, the “Effect on neurite sprouting” value is “none of them had any effect” and the “Potentiation” value is “none of them had any effect”.
`CCC(C/C=C/c1ccccc1)(c1ccccc1)N(C)CC1CC1` (single isomer, unassigned; (+)) [(+)-Igmesine]: the “Efficacy of BDNF secretion” value with MN9D cells (24 hrs, mean ± SEM) is listed as 0.42 ± 0.03. Moreover, the “Stimulation of BDNF secretion (in words)” value in the experiment on MN9D cells is “BDNF secreting activity”. In the experiment with MN9D cells (compound 10 μM + 15 nM BD1063, MN9D cells), the “Reversal of the BDNF response by S1R-selective concentration of BD1063” value is recorded as “could be reversed”. Further, the Ki on human S1R (setting [2]) is 9.2 ± 2.2 nM. Moreover, the “S2R/S1R ratio (Ki S2R / Ki S1R)” value at human S1R is 18.
Turning to `CCCCOCCOC(=O)C(c1ccccc1)N(CC)CC` (stereo not drawn) [Cas# 1796909-31-3, 2-Butoxyethyl 2-(diethylamino)-2-phenylacetate], the “Stimulation of BDNF secretion (in words)” value in the experiment with MN9D cells is “BDNF secreting activity”.
In the case of `CCCN(CCC)CCc1ccc(OC)c(OCCc2ccccc2)c1` [NE-100], the “Effect of sigma ligand on the bradykinin calcium response” value in the experiment with MCF7-hS1R cells is “no significant potentiation or suppression”. In addition, on human S2R, the “Pseudo-Hill slope at the S2R” value was “near unity”. Besides, the “Pseudo-Hill slope at the S1R” value on human S1R is listed as −3.1.
`O=C(OCCN1CCOCC1)C1(c2ccccc2)CCCCC1` [PRE-084]: in the experiment on PC-6-15 cells, the “Effect on neurite sprouting” value is on record as “none of them had any effect” and the “Potentiation” value is “none of them had any effect”. Besides, the “Effect of sigma ligand on the bradykinin calcium response” value in the experiment on MCF7-hS1R cells was “no significant potentiation or suppression”. Also, in the experiment on MN9D cells, the “Stimulation of BDNF secretion (in words)” value was “no effect; also recorded: failed to stimulate BDNF secretion; also recorded: no activity”. In addition, on human S2R, the “Pseudo-Hill slope at the S2R” value is listed as “near unity”. The “Pseudo-Hill slope at the S1R” value at human S1R is −0.98.
With `CC(CN1c2ccccc2Sc2ccccc21)N(C)C` (stereo not drawn) [Promethazine], in the experiment with PC-6-15 cells, the “Potentiation” value is “neither 4-PPBP or promethazine enhanced NGF induced sprouting”. Also, the Emax at 10 µM with MN9D cells (MN9D, read-out: Efficacy for BDNF secretion, % of the maximum response) worked out at 103%.
Turning to (+)-SKF10047, the “Effect of sigma ligand on the bradykinin calcium response” value in the experiment on MCF7-hS1R cells is listed as “no significant potentiation or suppression”.
On to `COc1cc2c(cc1OC)C(=O)C(CC1CCN(Cc3ccccc3)CC1)C2` (stereo not drawn) [Donepezil], for which the “Stimulation of BDNF secretion (in words)” value in the experiment on MN9D cells is given as “BDNF secreting activity”.

B1: NGF: nerve growth factor (βNGF, EMD Millipore) (protein, UniProt P01139 122-241, looked up)
Beta-nerve growth factor: SSTHPVFHMGEFSVCDSVSVWVGDKTTATDIKGKEVTVLAEVNINNSVFRQYFFETKCRASNPVESGCRGIDSKHWNSYCTTTHTFVKALTTDEKQAAWRFIRIDTACVCVLSRKATRRG
modifications: beta-NGF
In the case of B1, in the experiment on PC-6-15 cells (0.3 to 100 ng/mL tested), the “Lowest concentration tested that induced neurite sprouting” value came to 0.3 ng/mL.
